A short description of series [1]: Stability in rat liver microsomes assessed as maximum bioavailability. It is filed as ADME, Microsome. The following applies: read-out: Fmax. (In general: Liver microsomes are a subcellular fraction often used to study metabolism.)
A short description of series [2]: Clearance in monkey hepatocytes. It is filed as ADME, cell-based, Macaca mulatta, Hepatocyte. As to conditions: rhesus monkey.
Series [3] in a line: Stability in dog hepatocytes assessed as maximum bioavailability. It is filed as ADME, Canis lupus familiaris, Hepatocyte. As to conditions: read-out: Fmax.
The nature of series [4]: Stability in human liver microsomes assessed as maximum bioavailability. The following applies: read-out: Fmax. It is filed as ADME, Microsome.
Series [5] in a line: Volume of distribution at steady state in Beagle dog at 0.1 mg/kg, iv. Type of series: ADME, organism-based, Canis lupus familiaris. The following applies: in vivo. In a few lines: (§1)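 Single intravenous dose: 0.3 mg kg⁻¹ in male Wistar rats; 0.1 mg kg⁻¹ in female Beagle dogs. Plasma pharmacokinetics gave steady-state volume of distribution.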
Series [6] in a line: Clearance in human hepatocytes. Type of series: ADME, cell-based, Hepatocyte.
A short description of series [7]: Dose normalized Cmax in Beagle dog at 0.2 mg/kg, po. It is filed as ADME, organism-based, Canis lupus familiaris. As to conditions: in vivo.
A short description of series [8]: Clearance in rat hepatocytes. Type of series: ADME, cell-based, Hepatocyte.
The nature of series [9]: Stability in dog liver microsomes assessed as maximum bioavailability. Type of series: ADME, Canis lupus familiaris, Microsome. As to conditions: read-out: Fmax.
A short description of series [10]: Volume of distribution at steady state in Wistar rat at 0.3 mg/kg, iv. It is filed as ADME, organism-based. The following applies: in vivo. In a few lines:
as §1

Series [11] in a line: Stability in dog liver microsomes. It is filed as ADME, Canis lupus familiaris, Microsome.
Series [12] in a line: Stability in monkey hepatocytes assessed as maximum bioavailability. Type of series: ADME, Macaca mulatta, Hepatocyte. As to conditions: rhesus monkey, read-out: Fmax.
The target in series [13] is T1, Solute carrier family 2, facilitated glucose transporter member 4 (Homo sapiens, UniProt P14672).
T1 sequence (P14672 whole entry): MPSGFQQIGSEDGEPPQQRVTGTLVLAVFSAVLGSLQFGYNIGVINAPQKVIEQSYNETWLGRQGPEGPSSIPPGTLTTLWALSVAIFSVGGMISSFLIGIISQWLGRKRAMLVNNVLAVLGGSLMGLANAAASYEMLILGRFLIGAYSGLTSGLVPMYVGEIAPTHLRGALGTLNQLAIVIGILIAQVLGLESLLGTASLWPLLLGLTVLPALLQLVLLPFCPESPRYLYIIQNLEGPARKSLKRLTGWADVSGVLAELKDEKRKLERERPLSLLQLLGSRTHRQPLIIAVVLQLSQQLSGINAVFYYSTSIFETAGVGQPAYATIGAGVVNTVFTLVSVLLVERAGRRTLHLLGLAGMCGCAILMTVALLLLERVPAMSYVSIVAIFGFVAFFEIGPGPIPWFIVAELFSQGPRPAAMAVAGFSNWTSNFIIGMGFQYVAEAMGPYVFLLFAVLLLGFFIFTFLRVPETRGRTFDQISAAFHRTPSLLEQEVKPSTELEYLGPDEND
Briefly: Inhibition of human GLUT4 expressed in CHO cells assessed as reduction in glucose uptake by measuring decrease in ATP production preincubated for 20 mins followed by glucose addition and measured after 15 mins in presence of oxidative phosphorylation inhibitor rotenone by CellTiter-Glo Luminescent Cell Viability Assay. Type of series: cell-based.

Series [14] is described as follows: Clearance in human liver microsomes. Type of series: ADME, Microsome.
A short description of series [15]: Stability in monkey liver microsomes assessed as maximum bioavailability. Type of series: ADME, Macaca mulatta, Microsome. The following applies: rhesus monkey, read-out: Fmax.
A short description of series [16]: Stability in mouse liver microsomes assessed as maximum bioavailability. As to conditions: read-out: Fmax. Type of series: ADME, Microsome.
The nature of series [17]: Clearance in monkey liver microsomes. Type of series: ADME, Macaca mulatta, Microsome. As to conditions: rhesus monkey.
Series [18] is described as follows: Stability in rat hepatocytes assessed as maximum bioavailability. It is filed as ADME, Hepatocyte. The following applies: read-out: Fmax.
Series [19] in a line: Stability in human hepatocytes assessed as maximum bioavailability. Type of series: ADME, Hepatocyte. As to conditions: read-out: Fmax.
A short description of series [20]: Clearance in dog hepatocytes. Type of series: ADME, cell-based, Canis lupus familiaris, Hepatocyte.
Series [21] in a line: Apparent permeability across apical to basolateral side in human Caco-2 cells at 2 uM measured after 2 hrs. It is filed as ADME, cell-based. The following applies: caco-2, 2 h. An outline of the steps: (§2)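 Bidirectional Caco-2 transport at 2 μm over 2 h, apical→basolateral and basolateral→apical. Apparent permeability (P_app) is taken from compound transport. Efflux ratio is P_app B→A divided by P_app A→B.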
On the technique in general: Passage across Caco-2 layers is used to estimate intestinal permeability.

Series [22] is described as follows: Clearance in mouse liver microsomes. Type of series: ADME, Microsome.
The nature of series [23]: Clearance in dog liver microsomes. It is filed as ADME, Canis lupus familiaris, Microsome.
Series [24] is described as follows: Clearance in rat liver microsomes. It is filed as ADME, Microsome.
In series [25] the target is T2, Solute carrier family 2, facilitated glucose transporter member 1 (Homo sapiens, UniProt P11166).
T2 sequence (P11166 whole entry): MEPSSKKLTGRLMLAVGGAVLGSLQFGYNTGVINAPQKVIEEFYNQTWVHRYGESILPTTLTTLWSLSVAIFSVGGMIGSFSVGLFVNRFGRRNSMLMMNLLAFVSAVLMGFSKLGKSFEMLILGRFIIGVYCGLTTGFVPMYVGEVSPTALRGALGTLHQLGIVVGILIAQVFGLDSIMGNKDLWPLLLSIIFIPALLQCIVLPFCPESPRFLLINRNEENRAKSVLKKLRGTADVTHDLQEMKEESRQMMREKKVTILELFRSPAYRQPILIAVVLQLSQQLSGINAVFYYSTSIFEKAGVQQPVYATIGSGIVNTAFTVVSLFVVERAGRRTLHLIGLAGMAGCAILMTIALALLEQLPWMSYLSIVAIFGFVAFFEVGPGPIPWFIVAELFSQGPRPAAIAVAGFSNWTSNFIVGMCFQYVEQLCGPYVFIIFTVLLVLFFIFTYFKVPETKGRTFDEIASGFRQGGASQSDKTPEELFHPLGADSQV
Briefly: Inhibition of human GLUT1 expressed in human DLD-1 cells assessed as reduction in glucose uptake by measuring decrease in ATP production incubated for 15 mins in presence of oxidative phosphorylation inhibitor rotenone by CellTiter-Glo Luminescent Cell Viability Assay. It is filed as cell-based. In general terms: ATP-based viability assays read luminescence as a measure of living cells.

The nature of series [26]: Efflux ratio of apparent permeability across basolateral to apical side over apical to basolateral side in human Caco-2 cells at 2 uM measured after 2 hrs. It is filed as ADME, cell-based. The following applies: caco-2, 2 h. In a few lines: as §2
The target of series [27] is T3, Solute carrier family 2, facilitated glucose transporter member 2 (Homo sapiens, UniProt P11168).
T3 sequence (P11168 whole entry): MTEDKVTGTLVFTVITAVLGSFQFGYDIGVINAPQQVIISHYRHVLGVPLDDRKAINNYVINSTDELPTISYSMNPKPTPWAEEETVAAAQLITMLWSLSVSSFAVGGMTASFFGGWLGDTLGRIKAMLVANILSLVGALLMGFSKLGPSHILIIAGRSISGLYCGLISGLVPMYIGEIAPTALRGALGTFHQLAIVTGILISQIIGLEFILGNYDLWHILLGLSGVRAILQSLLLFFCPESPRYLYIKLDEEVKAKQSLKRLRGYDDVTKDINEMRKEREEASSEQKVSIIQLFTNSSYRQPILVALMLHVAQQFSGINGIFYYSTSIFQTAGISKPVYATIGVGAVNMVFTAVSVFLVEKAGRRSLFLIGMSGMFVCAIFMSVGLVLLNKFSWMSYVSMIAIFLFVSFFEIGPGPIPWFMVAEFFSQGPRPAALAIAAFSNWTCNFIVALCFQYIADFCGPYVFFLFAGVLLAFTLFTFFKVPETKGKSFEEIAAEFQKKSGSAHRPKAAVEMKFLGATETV
Briefly: Inhibition of human GLUT2 expressed in CHO cells assessed as reduction in fructose uptake by measuring decrease in ATP production incubated for 15 mins in presence of oxidative phosphorylation inhibitor rotenone by CellTiter-Glo Luminescent Cell Viability Assay. It is filed as cell-based.

The target in series [28] is T4, Solute carrier family 2, facilitated glucose transporter member 3 (Homo sapiens, UniProt P11169).
T4 sequence (P11169 whole entry): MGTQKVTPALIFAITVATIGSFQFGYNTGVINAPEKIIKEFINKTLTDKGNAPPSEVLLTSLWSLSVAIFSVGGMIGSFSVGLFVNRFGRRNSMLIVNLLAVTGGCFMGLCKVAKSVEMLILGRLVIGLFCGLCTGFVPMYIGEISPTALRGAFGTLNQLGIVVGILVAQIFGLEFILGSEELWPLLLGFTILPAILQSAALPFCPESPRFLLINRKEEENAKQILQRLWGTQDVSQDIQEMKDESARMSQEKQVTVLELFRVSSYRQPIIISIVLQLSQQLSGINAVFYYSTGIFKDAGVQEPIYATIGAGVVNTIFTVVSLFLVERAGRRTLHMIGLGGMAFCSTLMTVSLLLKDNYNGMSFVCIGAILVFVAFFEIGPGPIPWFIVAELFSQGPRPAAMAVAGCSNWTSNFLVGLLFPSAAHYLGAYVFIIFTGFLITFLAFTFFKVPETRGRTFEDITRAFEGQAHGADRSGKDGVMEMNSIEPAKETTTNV
As to the kind of experiment: Inhibition of human GLUT3 expressed in human GLUT1-/- DLD-1 cells assessed as reduction in glucose uptake by measuring decrease in ATP production incubated for 15 mins in presence of oxidative phosphorylation inhibitor rotenone by CellTiter-Glo Luminescent Cell Viability Assay. Type of series: cell-based.

Each structure is given as a SMILES string.

What is called Vdss is a proportionality between amount in the body and measured concentration, not a real space. What is called IC50 is the point on the concentration scale where inhibition reaches its midpoint. Take `Cc1c(NC(=O)c2cc(C(N)=O)nc3cc(F)ccc23)c(C(F)(F)F)nn1Cc1ccc(C#N)cc1` [BAY-876]: the Fh in [1] amounted to 74%; in [3], 90%; in [4], 76%; in series [9] it was 100%; in [12] it was 46%; in series [15] it was 70%. The results for the Fh in [16], in series [18] and in [19] were 94%, 89% and 72%, respectively. Besides, the CLH in series [2] is 23.3 mL/min/kg; in [6], 6.17 mL/min/kg; in [17] it was 12.7 mL/min/kg; in series [20], 3.3 mL/min/kg. Moreover, the Vdss in [5] stood at 1 L/kg; in series [10], 0.79 L/kg. The molecule further had a Cmax/dose in series [7] of 0.93 kg/L. For the same molecule, the values for the CLhep predicted in series [8] and in series [14] were 7.67 mL/min/kg and 5.33 mL/min/kg, respectively. Moreover, the Stability entry in [11] was “Stable”. For the same molecule, in series [13], the IC50 worked out at 290 nM.
One may read the Papp as the rate of passage across a membrane or cell layer, normalised by area and donor concentration. Take `Cc1c(NC(=O)c2cc(C(N)=O)nc3cc(F)ccc23)c(C(F)(F)F)nn1Cc1ccc(C#N)cn1`: the Fh in series [1] was determined as 91%; in series [3], 100%; in series [4], 86%; in [9], 100%; in series [12] it was 88%; in [15], 84%. Besides, the Fh turned out to be 93% in series [16], 99% in series [18] and 98% in series [19]. Further, the CLH amounted to 5.33 mL/min/kg in series [2]; 0.5 mL/min/kg in [6]; 0.017 mL/min/kg in series [23]; 6.17 mL/min/kg in series [24]; 6.7 mL/min/kg in series [17]; 0.017 mL/min/kg in series [20]. In addition, the Papp in series [21] is 1.6 ×10⁻⁶ cm/s. For the same molecule, the CLhep predicted in [22] was 6 mL/min/kg; in series [8], 0.667 mL/min/kg; in [14], 3.17 mL/min/kg. For the same molecule, the IC50 in series [25] worked out at 4 nM; in series [13] it was 620 nM.
Consider `Cc1c(NC(=O)c2cc(C(F)(F)F)nc3ccc(Br)cc23)c(C(F)(F)F)nn1Cc1ccc(F)cc1`, for which the Papp in series [21] was 0.35 ×10⁻⁶ cm/s. Also, the CLhep predicted in series [22] is 36.7 mL/min/kg; in series [8] it was 43.3 mL/min/kg. In addition, the Fh in [16] came out at 59%.
As for `Cc1c(NC(=O)c2cc(C(N)=O)nc3ccccc23)c(C(F)(F)F)nn1Cc1ccc(C#N)cc1`, the Fh in series [3] worked out at 95%; in series [4], 84%; in series [9], 97%; in series [16], 74%. Further, the CLhep predicted in [22] was 23.3 mL/min/kg; in series [8], 30 mL/min/kg; in [14] it was 3.5 mL/min/kg. Further, the CLH stood at 1 mL/min/kg in [23] and 1.83 mL/min/kg in [20]. In series [26], the Ratio is 3.7. Further, the IC50 in [25] turned out to be 6 nM; in [13], 170 nM; in series [27], 69000 nM; in series [28] it was 580 nM.
As for `C=C1[C@@H](C)[C@H]2[C@H](Cc3ccccc3)NC(=O)[C@]23OC(=O)/C=C/[C@H](O)CCC[C@@H](C)C/C=C/[C@H]3[C@@H]1O` [CYTOCHALASIN B], the IC50 in series [27] was found to be 2800 nM.
Consider `Cc1nn(CC2CCOCC2)c(C)c1NC(=O)c1cc(C(F)(F)F)nc2ccc(Br)cc12`, for which the IC50 in series [27] turned out to be 8500 nM.
For `Cc1c(NC(=O)c2cc(C(N)=O)nc3cc(F)ccc23)c(C(F)(F)F)nn1Cc1ccc(C(C)(C)C)cc1` [BAY-588], the concentration for half-maximal inhibition (IC50) in series [13] was 500 nM; in series [27] it was over 10000 nM.

The values above are taken from ChEMBL document CHEMBL5653626 (ChemMedChem, 2016).
